SR-BI DiI inh: blocks mouse SR-BI lipid uptake from DiI-HDL. Q61009. ldlA[mSR-BI] CHO cells, DiI-HDL uptake fluorescence, 3 h. inhibition, % at 12.5 µM. 320,000 tested, 0.96% active. AID 488896;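 active = mean replicate inhibition of at least 70% and a set share of replicates each scoring 70 or more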;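 note: 0% = median of neutral control wells and 100% = median of positive control wells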
SR-BI DiI-HDL act: activators of SR-BI mediated HDL lipid uptake | CHO ldlA[mSR-BI] cells, DiI-HDL uptake fluorescence, 3 h; 100 = double the neutral-control signal | activation, % at 12.5 µM | 320,000 tested, 0.096% active;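 active = mean replicate activation of at least 60% and every replicate at or above 60%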;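 note: 0% = median plate neutral-control signal and 100% = twice that signal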
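Test system: SR-BI-overexpressing, LDLR-lacking CHO cells. Measured by: DiI fluorescence, bottom read. Medium: Ham's F12 with 0.5% BSA, HEPES 25 mM, pH 7.4. Timing: 3 h uptake period with compound, 37 °C.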
ARNT-TACC3 inh: disrupts binding between human ARNT and TACC3 | AID 623870 | 390,000 tested, 0.66% active | inhibition, % at 9.99 µM | AlphaScreen His-ARNT PAS-B/GST-TACC3 binding, luminescence; TACC3 fragment carries E629A point mutation | Q9Y6A5;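 active = mean inhibition of replicates at least 50% and at least half of replicates each reaching 50%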;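 note: 0% = complete ARNT plus TACC3 wells and 100% = ARNT alone without TACC3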
XiGFP reactiv: X-chromosome reactivation activator; XiGFP mouse fibroblasts, % GFP-positive cells imaging, 3 d; cells co-treated with 5-aza-dC sensitizer; scaled so ellipticine positive control = 100%; activation, % at 7.58 µM; 360,000 tested, 0.055% active; AID 743238;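 active = mean normalized replicate activation at least 10% and every replicate at or above 10%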;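 note: 0% = median of on-plate neutral control wells and 100% = ellipticine 6 µM median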
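material = 68-5-11 XiGFP fibroblast line | medium = DMEM plus 5-aza-dC sensitizer | schedule = 3 days compound exposure | benchmarks = positive control ellipticine, 6 µM final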
NSD2 HMT inh: inhibitors of human histone methyltransferase NSD2; O96028; NSD2 peptide methylation, AlphaScreen, 120 min; inhibition, % at 12.5 µM; 310,000 tested, 0.54% active; in the data active = inhibition above about 50%
sPLA2-III inh: Blocks human group III sPLA2 activity; QFRET BODIPY PC-A2 liposome hydrolysis, fluorescence; inhibition, % at 12.2 µM; 370,000 tested, 0.56% active; AID 743126;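 active = inhibition above mean plus 3 SD of compounds lying within the high and low control bounds, cut at about 19% in these data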;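 note: 0% = median of test compound wells and 100% = no enzyme DMSO wells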
Target sequence (Q9NZ20 whole entry, looked up): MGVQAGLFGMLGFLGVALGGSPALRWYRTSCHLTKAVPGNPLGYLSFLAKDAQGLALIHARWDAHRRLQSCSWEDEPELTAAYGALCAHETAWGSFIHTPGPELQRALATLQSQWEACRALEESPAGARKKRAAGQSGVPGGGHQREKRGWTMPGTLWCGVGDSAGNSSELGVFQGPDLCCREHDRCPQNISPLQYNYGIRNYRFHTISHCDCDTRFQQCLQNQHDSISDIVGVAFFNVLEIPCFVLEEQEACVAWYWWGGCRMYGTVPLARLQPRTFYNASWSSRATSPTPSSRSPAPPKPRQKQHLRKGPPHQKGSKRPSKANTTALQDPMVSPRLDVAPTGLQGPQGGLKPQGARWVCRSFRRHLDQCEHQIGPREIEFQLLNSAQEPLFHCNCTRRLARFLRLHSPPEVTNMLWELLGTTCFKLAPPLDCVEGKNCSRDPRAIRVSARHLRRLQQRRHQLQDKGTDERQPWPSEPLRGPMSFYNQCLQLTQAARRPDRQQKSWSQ
AlphaScreen art: counter-screen for NSD2 inhibitors: AlphaScreen artifacts; shares compounds with NSD2 HMT inh; AlphaScreen artifact counterscreen, preloaded methylated H4 peptide; AC35, µM (top dose mostly 10 µM), for the others: at the highest dose activity change, negative = signal loss; 1,500 tested, 9.4% active; AID 1053174; call rule not given here
Numbers without * were called inactive; / = not tested or not shown; + = active, no number. In the library only some 2% were active in any assay of this set; here they are far more common.

SMILES | SR-BI DiI inh | SR-BI DiI-HDL act | ARNT-TACC3 inh | XiGFP reactiv | NSD2 HMT inh | sPLA2-III inh | AlphaScreen art
CCCCC(CCC(=O)NNC(=O)Cc1ccccc1)C(=O)O (configuration not stated) | 13 | -13 | 6 | 0 | 1 | 18 | /
COc1ccc(CCNC(=O)Cn2nnc(C(=O)Nc3ccc(Br)cc3)c2N)cc1OC | 52 | -52 | -6 | 0 | 7 | -5 | /
O=C1NC[C@H](c2ccccc2)N(CCc2cccc3ccccc23)C1=O | 2 | -2 | -2 | 0 | / | -4 | /
COc1cc(NC(=O)COC(=O)CNC(=O)c2ccc(C)cc2)c(C)cc1[N+](=O)[O-] | -22 | 22 | / | 0 | 59* | 7 | -4%
CCOc1ccccc1NC(=O)c1ccccc1-c1ccccc1 | 26 | -26 | -17 | 0 | -4 | 1 | /
O=C(O)Cc1ccc(-n2cccc2)cc1 | -2 | 2 | -9 | 0 | 117* | 0 | -4%
N#Cc1ccc(OCC(=O)NCCCn2ccnc2)cc1 | -34 | 34 | 69* | 0 | 63* | 1 | 2%
COc1ccc(/C=N/NC(=O)c2nn(-c3ccccc3)c(=O)c3c(N)scc23)cc1 | 26 | -26 | 24 | / | 100* | -5 | -10%
Cc1ccc(C=C2C(=O)c3ccccc3C2=O)s1 | -54 | / | 18 | / | 3 | 3 | /
O=C(Nc1ccc(Cl)cc1)c1ccc2c(=O)n3c(nc2c1)CCCCC3 | 31 | -31 | 6 | 0 | / | 1 | /
CCOC(=O)C(C)(C)Oc1ccc(Cl)cc1 | 4 | -4 | 12 | 0 | / | 7 | /
N=C1C(c2nc(-c3ccc(F)cc3)cs2)=C(O)CN1Cc1ccc(Cl)cc1 | 52 | -52 | -17 | / | 128* | 3 | 0%
Cc1nn(-c2ccccc2)c(N2CCCC2)c1/C=N/NC(=O)C1CC1 | 50 | -50 | 3 | 0 | -1 | 7 | /
O=C(NCCO)/C(=C/c1ccc(Br)cc1)NC(=O)c1cccs1 | -8 | 8 | -24 | / | 2 | -3 | /
Cc1cc(-c2ccc(C)c(S(=O)(=O)N3CCN(c4ccccn4)CC3)c2)on1 | 24 | -24 | -5 | 0 | 131* | -2 | -3%
COC(=O)c1cc(C)nc2c1C(=O)C(=O)C=C2N1CCOCC1 | -25 | 25 | / | 1 | + | -2 | -1%
Nc1c(Br)cc(Br)c2c1[nH]c(=O)c1ccccc12 | / | / | / | 1 | 73* | 13 | -8%
CCN1C(=O)CS/C1=N\S(=O)(=O)c1ccc(Cl)cc1 | -31 | 31 | 24 | 0 | 6 | -36 | /
S=C(NC1CCCC1)NC1CCCC1 | -1 | 1 | -11 | 0 | 1 | 9 | /
CC(C)(C)NC(=O)COC(=O)c1ccc2c(c1)C(=O)N(Cc1ccco1)C2=O | -7 | 7 | -1 | 0 | 75* | 3 | -1%
Cc1ccc(-c2nnc3n2N=C(c2ccc4ccccc4c2)CS3)cc1 | / | / | / | / | -3 | 1 | /
Cc1cc(C)c(C#N)c(N2CCN(C(=O)C3COc4ccccc4O3)CC2)n1 (configuration not stated) | 14 | -14 | -2 | 0 | -5 | 11 | /
O=C(CC(=O)c1ccccn1)c1ccccc1 | -11 | 11 | -1 | 0 | 2 | 2 | /
CC(=O)c1ccc(NC(=O)CC2Nc3cccc4cccc(c34)NC2=O)cc1 (configuration not stated) | 20 | -20 | 0 | 0 | 78* | -9 | -5%
CC(NC(=O)C12CC3CC(CC(C3)C1)C2)C(=O)N/N=C/C1=C(N2CCOCC2)C(=C\c2cccc([N+](=O)[O-])c2)/CC1 (configuration not stated) | 63 | -63 | -5 | 0 | 35 | 11 | /
SMILES | SR-BI DiI inh | SR-BI DiI-HDL act | ARNT-TACC3 inh | XiGFP reactiv | NSD2 HMT inh | sPLA2-III inh | AlphaScreen art
Cc1ccccc1CS(=O)(=O)CC(O)CN1CCCC1=O (configuration not stated) | -25 | 25 | 3 | 0 | 129* | -4 | -3%
Cc1ccc(S(=O)(=O)Nc2ccccn2)c(C)c1 | / | / | / | 0 | -1 | 5 | /
CCCc1[nH]n(-c2nc3ccccc3s2)c(=O)c1C=NCCCN(CC)CC | -11 | 11 | -1 | 0 | 54* | -6 | 1%
Cc1ccc(C(c2c(C)[nH][nH]c2=O)c2c(C)[nH][nH]c2=O)cc1 | -20 | 20 | 7 | 0 | -1 | -30 | /
COC(=O)CCCC(=O)NC1CC(C)(C)Cc2c1cnn2-c1ccc(C)cc1 (configuration not stated) | -3 | 3 | -5 | 0 | 55* | 9 | -1%
CCOC(=O)C1=C(COC(=O)c2ccc([N+](=O)[O-])s2)NC(=O)NC1C (configuration not stated) | 19 | -19 | 39 | 0 | 104* | -3 | 0%
CCOc1ccc(Nc2nc(C)cc(C)c2C#N)cc1 | 39 | -39 | -123 | / | -2 | 10 | /
COc1ccc(C(=O)NCc2nnc(SCC(=O)Nc3cc(C)cc(C)c3)o2)cc1OC | 20 | -20 | -1 | / | 75* | 0 | -3%
CC(C)n1ncc2c(C(=O)Nc3ccc(S(C)(=O)=O)cc3)cc(C3CC3)nc21 | 29 | -29 | 3 | 0 | -2 | -5 | /
COc1ccccc1NC(=S)Nc1cccc2cnccc12 | 8 | -8 | 76* | 0 | 82* | 13 | -1%
COc1ccc2ccccc2c1C1CC(=O)N2CN(C)CSC2=C1C#N (configuration not stated) | -23 | 23 | 10 | / | 89* | -26 | -7%
CCCc1cc(Nc2ccccc2C)n2ncnc2n1 | -5 | 5 | -7 | 0 | 57* | -2 | -1%
CCN(CC)CCNC(=O)CN1C(=O)COc2ccc(S(=O)(=O)N3CCOCC3)cc21 | -1 | 1 | 25 | 0 | 81* | 11 | 0%
Cc1ccc2nc(-c3ccc(O)c(O)c3)cn2c1 | -19 | 19 | 7 | 0 | 55* | 6 | -11%
O=C1CCC(CCc2nc3ccccc3[nH]2)(c2ccccc2)C(=O)N1 (configuration not stated) | -6 | 6 | -2 | 0 | -1 | -1 | /
Cc1ccc(C2=NN(C(=S)Nc3ccccc3)C(c3ccco3)C2)cc1 (configuration not stated) | 44 | -44 | -1 | / | 1 | 3 | /
CC(C)NC(=O)C1CCN(C(=O)C(C(=O)c2ccccc2)n2cc(Cl)ccc2=O)CC1 (configuration not stated) | -18 | 18 | -3 | / | 15 | 0 | /
COc1c(F)c(F)c(C(=O)Nc2cccc(Cl)c2N2CCOCC2)c(F)c1F | 36 | -36 | 8 | / | 56* | 9 | 0%
